Our source for the IC50 and viability values is paper PMC9880397 (Heliyon, 2023).

As usually defined, the IC50 is the concentration that inhibits the measured activity by half. One may read the viability as a per cent measure of how many cells are alive, often set against a control.

Holding throughout (type): cell-based
In assay [1] the test system is MCF-7 human breast cancer cells. Description: SRB cytotoxicity assay, MCF-7 cells. The conditions noted are these: for IC50: MCF7, 48 h, read-out: IC50 against MCF-7 cells. In a few lines: (§1)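 Cells from ATCC, seeded at about […] in fresh medium at 37 ᵒC and <5% CO2. After 24 h, a DMSO series of test compound (up to 100 μg/mL) was added, then incubated 48 h. Read-out was A570, with DMSO control set as 100% viability.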
For orientation: In SRB staining, fixed cells bind dye roughly in proportion to their protein.

Assay [2] has as its system A-549 (Lung) human cancer cells. Description: SRB cytotoxicity assay, A-549 cells. Conditions: A549, read-out: % Viability of cancer cells A-549. The essentials:
as §1

The subject of assay [3] is HEPG-2 (Liver) human cancer cells. The assay can be described thus: SRB cytotoxicity assay, HEPG-2 cells. In a few lines:
as §1

Assay [4] relates to HCT-116 (Colon) human cancer cells. The assay can be described thus: SRB cytotoxicity assay, HCT-116 cells. Conditions: HCT-116, read-out: % Viability of cancer cells HCT-116. In a few lines:
as §1

[5] abbreviates: MCF7, read-out: % Viability of cancer cells MCF-7.
The mark [6] stands for this setting: HepG2, read-out: % Viability of cancer cells HEPG-2.

For the molecule `COc1ccc(OC)c(NC(=S)NN=Cc2ccccn2)c1` [HL^2, 4-(2,5-Dimethoxyphenyl)-1-((pyridin-2-yl)methylene)thiosemicarbazide], the IC50 in assay [1] was found to be 145 µM.

`COc1cccc2c1C(=O)c1c(O)c3c(c(O)c1C2=O)C[C@@](O)(C(=O)CO)C[C@@H]3O[C@H]1C[C@H](N)[C@H](O)[C@H](C)O1` [Doxorubicin, doxorubicin, reference compound]: in assay [1], the half-maximal inhibitory concentration (IC50) is 9.66 µM.

`O=[N+]([O-])c1ccc(NC(=S)NN=Cc2ccccn2)cc1` [HL^1, 4-(4-Nitrophenyl)-1-((pyridin-2-yl)methylene)thiosemicarbazide]: the IC50 in assay [1] is 52.4 µM; in assay [3] (HepG2, 48 h, read-out: IC50 against HEPG-2 cells) it was 80 µM. Moreover, the viability at 41.5 µM worked out at 60% in assay [1] (setting [5]), 71.9% in assay [2], 76% in assay [3] (setting [6]) and 80% in assay [4]. Moreover, the viability at 83 µM in assay [1] (setting [5]) was 26.4%; in assay [2], 70.7%; in assay [3] (setting [6]) it was 48%; in assay [4], 76%. For the same molecule, the viability at 124.5 µM amounted to 23.2% in assay [1] (setting [5]), 69.6% in assay [2], 39.2% in assay [3] (setting [6]) and 63.6% in assay [4]. The viability at 166 µM in assay [1] (setting [5]) amounted to 9.6%; in assay [2], 64.1%; in assay [3] (setting [6]) it was 33.2%; in assay [4], 60.4%.
